Source: ChEMBL document CHEMBL4622983, “Structure-Activity Relationship Studies of α-Ketoamides as Inhibitors of the Phospholipase A and Acyltransferase Enzyme Family” (J Med Chem, 2020)
The source made the active and inactive calls. No cut-off for these calls is given here.

Legend:
[1] = molecular target: T1, Phospholipase A and acyltransferase 2 (Homo sapiens, UniProt Q9NWW9); experiment: Inhibition of full-length C-terminal FLAG-tagged human PLAAT2 expressed in HEK293T cell lysate preincubated for 30 mins followed by MB064 addition and measured after 20 mins by SDS-PAGE based ABPP analysis; type: cell-free, HEK-293T
T1 sequence (Q9NWW9 whole entry): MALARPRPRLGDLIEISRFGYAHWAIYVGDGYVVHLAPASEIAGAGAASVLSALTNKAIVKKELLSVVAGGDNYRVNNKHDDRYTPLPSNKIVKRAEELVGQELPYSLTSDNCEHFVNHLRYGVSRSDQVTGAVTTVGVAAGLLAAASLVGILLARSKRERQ
Outline: (§1)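 Dose–response competitive ABPP on cytosol only, from HEK293T overexpressing FLAG-tagged PLAAT. Inhibitor 30 min rt, then MB064 20 min rt. PLAAT2 0.25 μg/μL with 250 nM probe; PLAAT3 0.5 μg/μL with 250 nM; PLAAT4 and PLAAT5 1 μg/μL with 500 nM. Fluorescence normalized to Coomassie. IC50 from curves, reported as pIC50 ± SEM, n = 3.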

[2] = molecular target: T2, Phospholipase A and acyltransferase 3 (Homo sapiens, UniProt P53816); experiment: Inhibition of full-length C-terminal FLAG-tagged human PLAAT3 expressed in HEK293T cell lysate preincubated for 30 mins followed by MB064 addition and measured after 20 mins by SDS-PAGE based ABPP analysis; type: cell-free, HEK-293T; outline: as §1
T2 sequence (P53816 whole entry): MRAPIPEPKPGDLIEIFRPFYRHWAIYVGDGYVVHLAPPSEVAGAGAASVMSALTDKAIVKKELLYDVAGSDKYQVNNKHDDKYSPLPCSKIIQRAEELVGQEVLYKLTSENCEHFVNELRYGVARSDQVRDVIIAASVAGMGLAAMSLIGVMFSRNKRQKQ

[3] = molecular target: T3, Phospholipase A and acyltransferase 5 (Homo sapiens, UniProt Q96KN8); experiment: Inhibition of full-length C-terminal FLAG-tagged human PLAAT5 expressed in HEK293T cell lysate preincubated for 30 mins followed by MB064 addition and measured after 20 mins by SDS-PAGE based ABPP analysis; type: cell-free, HEK-293T; outline: as §1
T3 sequence (Q96KN8 whole entry): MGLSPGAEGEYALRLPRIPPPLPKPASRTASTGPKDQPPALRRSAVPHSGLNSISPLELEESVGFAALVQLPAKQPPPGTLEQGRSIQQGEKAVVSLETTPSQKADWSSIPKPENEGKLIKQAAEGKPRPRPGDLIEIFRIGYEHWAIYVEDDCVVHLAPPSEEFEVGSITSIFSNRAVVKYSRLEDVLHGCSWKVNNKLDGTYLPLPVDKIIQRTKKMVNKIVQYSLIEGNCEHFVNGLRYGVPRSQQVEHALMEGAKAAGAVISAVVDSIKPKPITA

[4] = molecular target: Monoacylglycerol lipase ABHD6 (Mus musculus) (UniProt Q8R2Y0); experiment: Inhibition of mouse brain membrane ABHD6 assessed as enzyme remaining activity at 10 uM preincubated for 30 mins followed by MB064 or FP-TAMRA addition and measured after 15 mins by SDS-PAGE based ABPP analysis relative to control; type: cell membranes
Outline: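 Mouse brain membrane proteome (2 μg/μL) preincubated with 10 μM inhibitor for 30 min at rt. Then MB064 250 nM or FP-TAMRA 500 nM for 15 min at rt. Resolved on 10% SDS-PAGE, fluorescence normalized to Coomassie. Reported as % remaining activity ± SD, n = 3.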

[5] = molecular target: T4, Phospholipase A and acyltransferase 2 (Homo sapiens) (UniProt Q9NWW9); experiment: Inhibition of full-length C-terminal FLAG-tagged human PLAAT2 expressed in human U2OS cells assessed as reduction in anandamide level at 10 uM incubated for 4 hrs by LC-MS/MS analysis relative to control; type: cell-based
T4 sequence (whole entry): T1 sequence (Q9NWW9 whole entry)
Outline: (§2)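 U2OS cells transfected with PLAAT2, PLAAT5 or empty vector (PEI, 1:5 plasmid/PEI). At 24 h, switched to serum-free medium with 10 μM compound (0.1% DMSO) or DMSO for 4 h at 37 °C. Pellets extracted with MTBE against deuterated internal standards. NAEs, 2-AG and free fatty acids quantified by LC–MS/MS, normalized to live cell count. Four biological replicates; one-way ANOVA.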

[6] = molecular target: T5, Phospholipase A and acyltransferase 5 (Homo sapiens) (UniProt Q96KN8); experiment: Inhibition of full-length C-terminal FLAG-tagged human PLAAT5 expressed in human U2OS cells assessed as reduction in anandamide level at 10 uM incubated for 4 hrs by LC-MS/MS analysis relative to control; type: cell-based; outline: as §2
T5 sequence (whole entry): T3 sequence (Q96KN8 whole entry)

[7] = molecular target: T5, Phospholipase A and acyltransferase 5 (Homo sapiens); experiment: Inhibition of full-length C-terminal FLAG-tagged human PLAAT5 expressed in human U2OS cells assessed as reduction in absolute N-stearoylethanolamine level at 10 uM incubated for 4 hrs by LC-MS/MS analysis; type: cell-based; outline: as §2
[8] = molecular target: T5, Phospholipase A and acyltransferase 5 (Homo sapiens); experiment: Inhibition of full-length C-terminal FLAG-tagged human PLAAT5 expressed in human U2OS cells assessed as reduction in absolute N-oleoylethanolamine level at 10 uM incubated for 4 hrs by LC-MS/MS analysis; type: cell-based; outline: as §2
U2OS [9] = experiment: Downregulation of N-palmitoleoylethanolamine level in human U2OS cells at 10 uM after 4 hrs by LC-MS/MS analysis; type: functional, cell-based; outline: as §2
U2OS [10] = experiment: Downregulation of N-docosahexaenoylethanolamine level in human U2OS cells at 10 uM after 4 hrs by LC-MS/MS analysis; type: functional, cell-based; outline: as §2
[11] = molecular target: T4, Phospholipase A and acyltransferase 2 (Homo sapiens); experiment: Inhibition of full-length C-terminal FLAG-tagged human PLAAT2 expressed in human U2OS cells assessed as reduction in arachidonic acid level at 10 uM incubated for 4 hrs by LC-MS/MS analysis; type: cell-based; outline: as §2
[12] = molecular target: T5, Phospholipase A and acyltransferase 5 (Homo sapiens); experiment: Inhibition of full-length C-terminal FLAG-tagged human PLAAT5 expressed in human U2OS cells assessed as reduction in 2-AG level at 10 uM incubated for 4 hrs by LC-MS/MS analysis; type: cell-based; outline: as §2
U2OS [13] = experiment: Inhibition of serine hydrolase in human U2OS cell membrane fraction at 10 uM preincubated for 30 mins followed by FP-TAMRA addition and measured after 15 mins by SDS-PAGE based competitive ABPP analysis
Outline: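 U2OS membrane lysate (2.5 μg/μL) preincubated with inhibitor for 30 min at rt. FP-TAMRA 500 nM added for 15 min at rt. SDS-PAGE with in-gel fluorescence normalized to Coomassie.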

U2OS [14] = experiment: Inhibition of serine hydrolase in human U2OS cytosolic fraction at 10 uM preincubated for 30 mins followed by MB064 addition and measured after 15 mins by SDS-PAGE based competitive ABPP analysis
Outline: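 U2OS cytosol or membrane lysate at 2.5 μg/μL, pretreated with inhibitor or DMSO vehicle for 30 min at rt. Probe then added for 15 min at rt: MB064 at 2 μM or FP-TAMRA at 500 nM. Samples denatured in Laemmli buffer and resolved by SDS-PAGE. In-gel fluorescence scanned at Cy3/Cy5 settings and normalized to Coomassie staining.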

[15] = molecular target: Cytosolic phospholipase A2 beta (Homo sapiens) (UniProt P0C869); experiment: Inhibition of human PLA2G4B expressed in HEK293T cell lysates at 10 uM preincubated for 30 mins followed by FP-TAMRA addition and measured after 20 mins by SDS-PAGE based competitive ABPP analysis; type: cell-free; conditions: HEK-293T
Outline: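 hPLA2G4B, C or D-overexpressing membrane lysate (1 μg/μL) preincubated with inhibitor for 30 min at rt. FP-TAMRA 500 nM added for 20 min at rt. In-gel fluorescence after SDS-PAGE, normalized to Coomassie.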

Cytosolic phospholipase A2 beta (Homo sapiens), sequence (P0C869 whole entry): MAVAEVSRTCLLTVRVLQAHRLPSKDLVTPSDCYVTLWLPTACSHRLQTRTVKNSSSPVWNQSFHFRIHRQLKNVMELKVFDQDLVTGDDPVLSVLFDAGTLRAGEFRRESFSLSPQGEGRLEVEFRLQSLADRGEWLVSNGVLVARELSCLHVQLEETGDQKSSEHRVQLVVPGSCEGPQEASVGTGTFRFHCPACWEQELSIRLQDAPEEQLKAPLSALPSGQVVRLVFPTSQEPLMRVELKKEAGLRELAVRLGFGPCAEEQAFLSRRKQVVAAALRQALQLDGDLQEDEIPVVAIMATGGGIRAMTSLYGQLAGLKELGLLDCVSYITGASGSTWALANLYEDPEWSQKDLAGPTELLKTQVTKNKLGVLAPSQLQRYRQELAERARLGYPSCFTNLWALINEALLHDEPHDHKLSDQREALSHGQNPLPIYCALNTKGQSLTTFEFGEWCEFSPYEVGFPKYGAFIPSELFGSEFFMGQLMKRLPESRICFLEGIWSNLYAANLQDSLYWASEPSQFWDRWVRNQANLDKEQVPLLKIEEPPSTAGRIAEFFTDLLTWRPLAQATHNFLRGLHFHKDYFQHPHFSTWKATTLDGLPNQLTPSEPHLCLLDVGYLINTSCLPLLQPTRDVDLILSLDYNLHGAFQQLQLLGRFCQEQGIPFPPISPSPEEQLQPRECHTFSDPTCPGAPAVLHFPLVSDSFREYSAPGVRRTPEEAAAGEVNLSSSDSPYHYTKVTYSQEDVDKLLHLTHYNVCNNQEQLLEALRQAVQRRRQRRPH
Monoacylglycerol lipase ABHD6 (Mus musculus), sequence (Q8R2Y0 whole entry): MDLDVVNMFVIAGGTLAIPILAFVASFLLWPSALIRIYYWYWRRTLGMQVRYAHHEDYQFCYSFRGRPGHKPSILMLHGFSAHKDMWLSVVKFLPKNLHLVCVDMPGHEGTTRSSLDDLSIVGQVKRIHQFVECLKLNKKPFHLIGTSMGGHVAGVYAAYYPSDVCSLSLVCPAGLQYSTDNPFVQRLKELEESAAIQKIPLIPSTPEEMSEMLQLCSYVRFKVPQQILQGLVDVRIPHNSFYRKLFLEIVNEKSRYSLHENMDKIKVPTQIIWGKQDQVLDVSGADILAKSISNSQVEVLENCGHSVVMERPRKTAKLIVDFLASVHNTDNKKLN

O=C(CCCc1ccccc1)C(=O)NCCc1ccc(Oc2ccccc2)cc1
IC50 [1]: 50.1 nM | IC50 [2]: 251 nM | IC50 [3]: 39.8 nM | Activity [4]: 92% | fold change (FC) [5]: 2 | fold change (FC) [6]: 2 | inhibition [7]: Active | inhibition [8]: Active | inhibition (U2OS [9]): inactive | inhibition (U2OS [10]): inactive | inhibition [11]: inactive | inhibition [12]: inactive | inhibition (U2OS [13]): inactive | inhibition (U2OS [14]): inactive | inhibition [15]: inactive
